Rows were chosen to be rich in hits. Some 2.7% of all compounds tested hit in one or more screens of this group.
ARFGAP1 inh: inhibitors of rat ARFGAP1; Q62848; Arfgap1-stimulated ARF1 GTP hydrolysis, GDP FP detection; inhibition, % at 16.5 µM; 360,000 compounds, 0.26% hits;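 active means inhibition above a per-plate limit, mean inhibition of low control wells plus 3 SD, cut at about 25% in these data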
Target sequence (Q62848 1-136 limits assumed): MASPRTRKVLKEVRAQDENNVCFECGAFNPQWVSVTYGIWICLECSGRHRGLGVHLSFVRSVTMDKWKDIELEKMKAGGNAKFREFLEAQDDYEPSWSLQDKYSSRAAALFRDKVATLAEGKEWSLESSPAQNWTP
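system = rat Arfgap1 catalytic domain, aa 1-136 | technique = FP, GDP Alexa 633 tracer displaced from anti-GDP antibody, 620/688 nm | compound = one concentration, 16.5 µM, DMSO 1.26% | medium = HEPES-based buffer, pH 7.5 | timing = compound-enzyme preincubation 20 min, reaction 120 min, detection 60 min, 25 °C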
PAFAH1B2 FP inh: blocks human PAF acetylhydrolase 1b catalytic subunit 2; P68402; recombinant PAFAH1B2, FP-rhodamine activity probe, fluorescence polarization; inhibition, % at 3.39 µM; 340,000 compounds, 1.2% hits; AID 492953;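 active means inhibition above the mean of all tested compounds plus 3 SD, cut at about 24% in these data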
pPAFAH inh: inhibitors of human plasma PAF acetylhydrolase (pPAFAH); recombinant pPAFAH, FP-rhodamine probe fluorescence polarization; inhibition, % at 3.39 µM; 330,000 compounds, 1.5% hits;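 active means inhibition above the mean inhibition across the screen plus 3 SD, cut at about 25% in these data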;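 further: inhibitors block binding of the rhodamine activity-based probe so polarization drops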
PAFAH1B3 inh: inhibitors of human PAFAH1B3; recombinant PAFAH1B3, FP-rhodamine probe, fluorescence polarization; 340,000 compounds, 0.28% hits; inhibition, % at 3.39 µM; AID 492972; Q15102;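 active means inhibition above the screen-wide average of all tested compounds plus 3 SD, cut at about 25% in these data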
PAFAH2 FP inh: inhibitors of human PAFAH2; Q99487; recombinant PAFAH2, FP-rhodamine activity probe, fluorescence polarization; inhibition, % at 3.39 µM; 340,000 compounds, 0.99% hits; AID 492956;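 active means inhibition above the mean over all tested compounds plus 3 SD, cut at about 30% in these data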;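 further: inhibitors block probe labeling of enzyme so polarization drops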
ASAP1 GAP inh: inhibitors of human ASAP1 ArfGAP activity. Q9ULH1. ASAP1-stimulated ARF1 GTP hydrolysis, GDP FP detection. inhibition, % at 16.5 µM. 360,000 compounds, 0.19% hits. AID 624377; in the data active means inhibition above about 25%
ASAP1 GAP conf: confirmation of human ASAP1 inhibitors. ASAP1-stimulated Arf1 GTPase, GDP fluorescence polarization. inhibition, % at 16.5 µM. 620 compounds, 37% hits. shares compounds with ASAP1 GAP inh. AID 624431;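 active means mean inhibition over triplicates exceeds the hit threshold derived for the earlier primary screening run, cut at about 25% in these data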
ARFGAP1 confirm: rat ARFGAP1 inhibition, confirmed | shares compounds with ARFGAP1 inh | ARFGAP1-stimulated ARF1 GTP hydrolysis, GDP tracer FP | inhibition, % at 16.5 µM | 890 compounds, 30% hits;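 active means average inhibition over triplicates above the hit cutoff set in the earlier primary screen, cut at about 25% in these data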
Target sequence (Q62848 whole entry, looked up): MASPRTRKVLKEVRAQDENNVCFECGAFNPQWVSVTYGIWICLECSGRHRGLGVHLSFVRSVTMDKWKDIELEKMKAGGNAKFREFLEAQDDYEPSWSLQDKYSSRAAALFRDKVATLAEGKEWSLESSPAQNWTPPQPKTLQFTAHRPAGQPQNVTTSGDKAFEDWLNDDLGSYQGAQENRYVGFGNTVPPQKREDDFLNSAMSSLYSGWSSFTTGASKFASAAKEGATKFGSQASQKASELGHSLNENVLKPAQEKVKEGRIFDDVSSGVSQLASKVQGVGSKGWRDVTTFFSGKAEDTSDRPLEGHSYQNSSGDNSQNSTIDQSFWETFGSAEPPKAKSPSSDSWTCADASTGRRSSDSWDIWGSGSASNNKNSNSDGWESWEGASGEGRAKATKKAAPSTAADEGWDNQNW
Numbers stand for hits.

What do the screens show for `O=C(CSc1ccc(-c2ccc3c(c2)OCO3)nn1)Nc1nccs1`?
ARFGAP1 inh: 46; PAFAH1B2 FP inh: inactive; pPAFAH inh: inactive; PAFAH1B3 inh: inactive; PAFAH2 FP inh: inactive; ASAP1 GAP inh: 132; ASAP1 GAP conf: 75; ARFGAP1 confirm: 135

How did CNS(=O)(=O)c1cccc(C(=O)OCC(=O)Nc2ccc(Cl)cn2)c1 do in these assays?
ARFGAP1 inh: inactive; PAFAH1B2 FP inh: inactive; pPAFAH inh: inactive; PAFAH1B3 inh: inactive; PAFAH2 FP inh: inactive; ASAP1 GAP inh: inactive

How did CCC(/C=C1\Sc2ccc(OC)cc2N1CC)=C\c1sc2ccc(OC)cc2[n+]1CCCS(=O)(=O)[O-] do in these assays?
ARFGAP1 inh: inactive; PAFAH1B2 FP inh: inactive; pPAFAH inh: inactive; PAFAH1B3 inh: inactive; PAFAH2 FP inh: inactive; ASAP1 GAP inh: inactive

What do the screens show for `COc1ccccc1CCn1cnc(-c2ccc(Br)cc2)c1CC(C)C`?
ARFGAP1 inh: inactive; ASAP1 GAP inh: inactive

What do the screens show for `O=c1[nH]c2cc3ccccc3cc2nc1-c1nnnn1Cc1ccccc1`?
ARFGAP1 inh: inactive; ASAP1 GAP inh: inactive

Results for O=C(NCC1CCCO1)C(c1ccncc1)N(Cc1cccs1)C(=O)Cn1nnc(-c2ccc(F)cc2)n1 (stereo not drawn) ?
ARFGAP1 inh: inactive; PAFAH1B2 FP inh: inactive; pPAFAH inh: inactive; PAFAH1B3 inh: inactive; PAFAH2 FP inh: inactive; ASAP1 GAP inh: inactive

Results for CCOc1cc(/C=C2\SC(=N)N(c3nonc3N)C2=O)ccc1OCCN1CCOCC1 ?
ARFGAP1 inh: 32; PAFAH1B2 FP inh: inactive; pPAFAH inh: inactive; PAFAH1B3 inh: inactive; PAFAH2 FP inh: inactive; ASAP1 GAP inh: inactive; ARFGAP1 confirm: 38

Results for O=[N+]([O-])c1cc2c(ccc3occc32)o1 ?
ARFGAP1 inh: inactive; ASAP1 GAP inh: inactive

Results for Cc1ccc(OCC(=O)OCC(=O)NC2CCCC2)cc1C ?
ARFGAP1 inh: inactive; PAFAH1B2 FP inh: inactive; pPAFAH inh: inactive; PAFAH1B3 inh: inactive; PAFAH2 FP inh: inactive; ASAP1 GAP inh: inactive

Results for Cc1nc2c(S(=O)(=O)c3ccccc3)cnn2c(C)c1C ?
ARFGAP1 inh: inactive; PAFAH1B2 FP inh: inactive; pPAFAH inh: inactive; PAFAH1B3 inh: inactive; PAFAH2 FP inh: inactive; ASAP1 GAP inh: inactive

How did Cc1cc(N2CCNC[C@H]2C)ccc1N1C[C@@H](C)O[C@@H](C)C1 do in these assays?
ARFGAP1 inh: inactive; ASAP1 GAP inh: inactive

How did COc1ccc(S(=O)(=O)NCc2cccnc2)cc1NC(=O)c1ccc(Cl)cc1 do in these assays?
ARFGAP1 inh: 25; PAFAH1B2 FP inh: inactive; pPAFAH inh: inactive; PAFAH1B3 inh: inactive; PAFAH2 FP inh: inactive; ASAP1 GAP inh: inactive; ARFGAP1 confirm: inactive

Results for O=C(Nc1ccc(-c2nc3ccccc3[nH]2)cc1)c1ccco1 ?
PAFAH1B2 FP inh: inactive; pPAFAH inh: inactive; PAFAH1B3 inh: inactive; PAFAH2 FP inh: inactive

What do the screens show for `CC(=O)Nc1cc(-c2ccc(N3CCN(C)CC3)cc2)cn2c(-c3cccc(C(C)=O)c3)cnc12`?
ARFGAP1 inh: 38; ASAP1 GAP inh: 54; ASAP1 GAP conf: 95; ARFGAP1 confirm: 82

How did CCC(/C=C1\Sc2ccc(OC)cc2N1CCO)=C\c1sc2ccc(OC)cc2[n+]1CCO do in these assays?
ARFGAP1 inh: 42; PAFAH1B2 FP inh: inactive; pPAFAH inh: inactive; PAFAH1B3 inh: inactive; PAFAH2 FP inh: inactive; ASAP1 GAP inh: 32; ASAP1 GAP conf: 35; ARFGAP1 confirm: 25

Results for Cc1cc2cc(CNC(=O)Nc3ccc(Cl)c(Cl)c3)ccc2n1C ?
ARFGAP1 inh: 74; PAFAH1B2 FP inh: inactive; pPAFAH inh: inactive; PAFAH1B3 inh: inactive; PAFAH2 FP inh: inactive; ASAP1 GAP inh: 42; ASAP1 GAP conf: inactive; ARFGAP1 confirm: inactive

How did Cc1ccc2cc3cc(C(=O)NCc4ccc5c(c4)OCO5)oc3nc2c1 do in these assays?
ARFGAP1 inh: 68; PAFAH1B2 FP inh: inactive; PAFAH1B3 inh: inactive; PAFAH2 FP inh: inactive; ASAP1 GAP inh: 54; ASAP1 GAP conf: 28; ARFGAP1 confirm: 110

What do the screens show for `O=C(NCc1ccccc1)c1cc(C2CCCCN2C(=O)OCCF)on1` (stereo not drawn)?
ARFGAP1 inh: 25; ASAP1 GAP inh: inactive; ARFGAP1 confirm: inactive

How did O=C(Cc1ccsc1)N1CCN(S(=O)(=O)c2ccccc2F)CC1 do in these assays?
ARFGAP1 inh: inactive; PAFAH1B2 FP inh: inactive; pPAFAH inh: inactive; PAFAH1B3 inh: inactive; PAFAH2 FP inh: inactive; ASAP1 GAP inh: inactive

Results for O=C(CN(c1ccc(F)cc1)S(=O)(=O)c1ccc2c(c1)OCCO2)Nc1ccc2c(c1)OCO2 ?
ARFGAP1 inh: 26.6; PAFAH1B2 FP inh: inactive; pPAFAH inh: inactive; PAFAH1B3 inh: inactive; PAFAH2 FP inh: inactive; ASAP1 GAP inh: inactive; ARFGAP1 confirm: inactive

How did COc1ccc(-n2c(SCC(=O)Nc3ccccc3OC)nc(O)cc2=O)cc1 do in these assays?
ARFGAP1 inh: inactive; PAFAH1B2 FP inh: inactive; pPAFAH inh: inactive; PAFAH1B3 inh: inactive; PAFAH2 FP inh: inactive; ASAP1 GAP inh: inactive

How did CCN(CC)c1ccc(C(=C2C=CC(=[N+](CC)CC)C=C2)c2ccc(S(=O)(=O)O)cc2S(=O)(=O)[O-])cc1 do in these assays?
ARFGAP1 inh: 120.9; PAFAH1B2 FP inh: inactive; PAFAH1B3 inh: inactive; PAFAH2 FP inh: inactive; ASAP1 GAP inh: 118.8; ASAP1 GAP conf: 118.3; ARFGAP1 confirm: 131.9

Results for C=CCO[C@H]1CN(C(=O)OC)[C@@H]2C[C@H]1Oc1ccccc12 ?
ARFGAP1 inh: inactive; ASAP1 GAP inh: inactive

How did O=C1N=C(N2CCOCC2)S/C1=C/c1ccc(-c2ccc(F)cc2)o1 do in these assays?
ARFGAP1 inh: 30; PAFAH1B2 FP inh: inactive; pPAFAH inh: inactive; PAFAH1B3 inh: inactive; PAFAH2 FP inh: inactive; ASAP1 GAP inh: 33; ASAP1 GAP conf: 58; ARFGAP1 confirm: 49

Results for CC(=O)Nc1ccc(NC(=O)CSc2ccc(-c3ccc(-n4ccnc4)cc3)nn2)cc1 ?
ARFGAP1 inh: 25; PAFAH1B2 FP inh: inactive; pPAFAH inh: inactive; PAFAH1B3 inh: inactive; PAFAH2 FP inh: inactive; ASAP1 GAP inh: 66; ASAP1 GAP conf: 71; ARFGAP1 confirm: 72

What do the screens show for `CSCCC(NC(=O)c1ccco1)C(=O)NCc1ccc2c(c1)OCO2` (stereo not drawn)?
ARFGAP1 inh: inactive; PAFAH1B2 FP inh: inactive; PAFAH1B3 inh: inactive; PAFAH2 FP inh: inactive; ASAP1 GAP inh: inactive

How did COc1ccc(O)c(/C=C(\C#N)C(=O)Nc2cccnc2)c1 do in these assays?
ARFGAP1 inh: inactive; PAFAH1B2 FP inh: inactive; pPAFAH inh: inactive; PAFAH1B3 inh: inactive; PAFAH2 FP inh: inactive; ASAP1 GAP inh: inactive

What do the screens show for `NC(=O)c1c(N)[nH]c(C(=O)c2ccccc2)c1-c1ccccc1Cl`?
ARFGAP1 inh: inactive; ASAP1 GAP inh: inactive

Results for COc1ccccc1-c1csc(-n2ncc(C#N)c2N)n1 ?
ARFGAP1 inh: 39; PAFAH1B2 FP inh: inactive; pPAFAH inh: inactive; PAFAH1B3 inh: inactive; PAFAH2 FP inh: inactive; ASAP1 GAP inh: 41; ASAP1 GAP conf: 66; ARFGAP1 confirm: 111

High-throughput results: PubChem, The Scripps Research Institute Molecular Screening Center
